In ChEMBL document CHEMBL4376814, “Novel cyclin-dependent kinase 9 (CDK9) inhibitor with suppression of cancer stemness activity against non-small-cell lung cancer” (Eur J Med Chem, 2019):

Tests used:
[1] = system: NCI-H1299; assay: Antitumour activity against human H1299 cells xenografted in Balb/c mouse assessed as inhibition of tumour growth at 80 mg/kg, po administered for 21 days by digital caliper method relative to control; type: functional; conditions: 504 h, read-out: TGI
Procedure, shortened: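 Female nude mice, 6-8 weeks old, injected subcutaneously with 1×10^6 H1299 cells (100 µL of a 1×10^7/mL suspension in serum-free medium). At 100-120 mm3, randomized into groups of 5. Dosed orally each day for 21 days with drug dissolved in DMSO, or with vehicle. Caliper measurements and body weight taken every other day. Volume = short²×long×0.5. Growth inhibition based on change in volume relative to vehicle. Tumours weighed at the end.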

[2] = molecular target: Tyrosine-protein kinase BTK (Homo sapiens) (UniProt Q06187); assay: Inhibition of full-length recombinant human BTK at 1 uM using KVEKIGEGTYGVVYK as substrate measured after 40 mins in presence of [gamma33P]ATP by scintillation counting method relative to control
Procedure, shortened: (§1)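 Single-point inhibition at 1 µM was measured in the Eurofins KinaseProfiler panel. Values are the mean of two independent experiments.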

[3] = molecular target: Serine/threonine-protein kinase MRCK alpha (Homo sapiens) (UniProt Q5VT25); assay: Inhibition of recombinant human MRCKalpha (1 to 473 residues) at 1 uM using KKRNRTLTV as substrate measured after 40 mins in presence of [gamma33P]ATP by scintillation counting method relative to control
[4] = molecular target: Cyclin-dependent kinase 1/cyclin B1 (Homo sapiens) (UniProt P06493+P14635); assay: Inhibition of recombinant full-length human CDK1/cyclinB at 1 uM using Histone H1 as substrate measured after 40 mins in presence of [gamma33P]ATP by scintillation counting method relative to control; type: protein-complex assay
[5] = molecular target: CDK2/Cyclin A2 (Homo sapiens) (UniProt P24941+P20248); assay: Inhibition of recombinant full-length human CDK2/cyclinA at 1 uM using Histone H1 as substrate measured after 40 mins in presence of [gamma33P]ATP by scintillation counting method relative to control; type: protein-complex assay
[6] = molecular target: Cyclin-dependent kinase 13/Cyclin-K (Homo sapiens) (UniProt Q14004+O75909); assay: Inhibition of human full length recombinant CDK13/cyclinK at 1 uM using RSRSRSRSRSRSRSR as substrate incubated for 120 mins in presence of [gamma-33P]ATP at by radiometric assay relative to control; type: protein-complex assay
[7] = molecular target: PAS domain-containing serine/threonine-protein kinase (Homo sapiens) (UniProt Q96RG2); assay: Inhibition of recombinant human PASK (995 to end residues) at 1 uM using KKLNRTLSFAEPG as substrate measured after 40 mins in presence of [gamma33P]ATP by scintillation counting method relative to control
[8] = molecular target: Serine/threonine-protein kinase pim-3 (Homo sapiens) (UniProt Q86V86); assay: Inhibition of recombinant human Pim-3 (2 to end residues) at 1 uM using RSRHSSYPAGT as substrate measured after 40 mins in presence of [gamma33P]ATP by scintillation counting method relative to control
[9] = molecular target: Death-associated protein kinase 1 (Homo sapiens) (UniProt P53355); assay: Inhibition of recombinant human DAPK1 (1 to 296 residues) at 1 uM using KKLNRTLSFAEPG as substrate measured after 40 mins in presence of [gamma33P]ATP by scintillation counting method relative to control
[10] = molecular target: Protein kinase C zeta type (Homo sapiens) (UniProt Q05513); assay: Inhibition of recombinant human PKCzeta (2 to end residues) at 1 uM using ERMRPRKRQGSVRRRV as substrate measured after 40 mins in presence of [gamma33P]ATP by scintillation counting method relative to control; procedure, shortened: as §1
[11] = molecular target: Serine/threonine-protein kinase PLK1 (Homo sapiens) (UniProt P53350); assay: Inhibition of full length human PLK1 at 1 uM using casein as substrate measured after 40 mins in presence of [gamma33P]ATP by scintillation counting method
Chain of Serine/threonine-protein kinase PLK1 (Homo sapiens) (P53350 whole entry): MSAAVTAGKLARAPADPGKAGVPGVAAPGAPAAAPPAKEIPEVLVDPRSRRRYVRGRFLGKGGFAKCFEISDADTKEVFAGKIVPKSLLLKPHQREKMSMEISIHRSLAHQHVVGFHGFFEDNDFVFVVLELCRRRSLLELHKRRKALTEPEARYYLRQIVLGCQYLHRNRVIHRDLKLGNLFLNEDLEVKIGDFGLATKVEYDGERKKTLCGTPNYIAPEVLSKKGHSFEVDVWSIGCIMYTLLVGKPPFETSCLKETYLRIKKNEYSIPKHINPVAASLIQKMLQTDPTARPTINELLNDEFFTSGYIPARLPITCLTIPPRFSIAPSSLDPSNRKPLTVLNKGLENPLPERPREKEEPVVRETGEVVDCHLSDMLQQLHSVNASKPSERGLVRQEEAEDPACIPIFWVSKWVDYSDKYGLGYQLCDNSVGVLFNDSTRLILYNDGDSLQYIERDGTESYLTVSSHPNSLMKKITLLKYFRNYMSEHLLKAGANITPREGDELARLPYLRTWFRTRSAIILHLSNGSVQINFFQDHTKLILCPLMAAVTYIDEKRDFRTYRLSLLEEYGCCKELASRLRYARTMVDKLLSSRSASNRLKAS

[12] = molecular target: Insulin-like growth factor 1 receptor (Homo sapiens) (UniProt P08069); assay: Inhibition of recombinant human activated IGF1R (959 to end residues) at 1 uM using KKKSPGEYVNIEFG as substrate measured after 40 mins in presence of [gamma33P]ATP by scintillation counting method relative to control
Chain of Insulin-like growth factor 1 receptor (Homo sapiens) (P08069 31-736 limits assumed): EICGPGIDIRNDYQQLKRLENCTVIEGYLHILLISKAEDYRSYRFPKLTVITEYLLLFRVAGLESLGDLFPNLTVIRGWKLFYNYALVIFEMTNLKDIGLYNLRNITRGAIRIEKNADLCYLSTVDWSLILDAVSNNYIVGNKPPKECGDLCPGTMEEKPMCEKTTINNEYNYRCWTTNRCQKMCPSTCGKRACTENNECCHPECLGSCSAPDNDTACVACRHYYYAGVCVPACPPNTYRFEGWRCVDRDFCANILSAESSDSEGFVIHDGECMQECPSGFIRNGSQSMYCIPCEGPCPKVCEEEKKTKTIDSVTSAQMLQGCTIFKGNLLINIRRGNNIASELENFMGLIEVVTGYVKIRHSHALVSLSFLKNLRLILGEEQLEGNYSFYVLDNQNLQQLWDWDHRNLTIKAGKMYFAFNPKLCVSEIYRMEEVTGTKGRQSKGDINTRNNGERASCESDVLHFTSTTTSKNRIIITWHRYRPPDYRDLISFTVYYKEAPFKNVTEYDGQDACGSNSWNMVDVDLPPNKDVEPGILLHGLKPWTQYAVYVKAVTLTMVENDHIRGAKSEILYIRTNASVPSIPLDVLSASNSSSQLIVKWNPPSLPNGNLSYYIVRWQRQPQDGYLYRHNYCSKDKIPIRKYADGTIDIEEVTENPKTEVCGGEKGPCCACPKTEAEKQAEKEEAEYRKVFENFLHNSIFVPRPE
Chain of Insulin-like growth factor 1 receptor (Homo sapiens) (P08069 741-1367 limits assumed): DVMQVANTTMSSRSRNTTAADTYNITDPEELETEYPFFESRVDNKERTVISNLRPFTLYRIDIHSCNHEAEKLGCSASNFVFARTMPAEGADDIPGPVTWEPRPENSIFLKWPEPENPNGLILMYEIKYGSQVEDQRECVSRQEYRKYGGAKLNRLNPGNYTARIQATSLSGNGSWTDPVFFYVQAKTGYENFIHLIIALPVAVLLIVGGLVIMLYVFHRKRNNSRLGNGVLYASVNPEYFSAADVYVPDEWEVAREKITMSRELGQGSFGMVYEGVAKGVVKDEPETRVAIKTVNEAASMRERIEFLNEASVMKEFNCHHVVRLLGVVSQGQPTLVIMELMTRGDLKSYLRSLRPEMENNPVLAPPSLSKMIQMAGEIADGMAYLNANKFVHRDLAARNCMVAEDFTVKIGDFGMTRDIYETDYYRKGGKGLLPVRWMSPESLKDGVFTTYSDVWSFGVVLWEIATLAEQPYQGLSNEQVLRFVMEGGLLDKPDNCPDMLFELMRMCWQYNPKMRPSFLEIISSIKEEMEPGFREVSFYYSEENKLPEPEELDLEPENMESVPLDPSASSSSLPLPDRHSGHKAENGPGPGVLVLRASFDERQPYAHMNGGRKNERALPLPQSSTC

[13] = molecular target: Inhibitor of nuclear factor kappa-B kinase subunit beta (Homo sapiens) (UniProt O14920); assay: Inhibition of recombinant full-length human IKKbeta at 1 uM using peptide substrate measured after 40 mins in presence of [gamma33P]ATP by scintillation counting method relative to control
[14] = molecular target: Insulin receptor (Homo sapiens) (UniProt P06213); assay: Inhibition of recombinant human activated IR (1005 to 1310 residues) at 1 uM using KKKSPGEYVNIEFG as substrate measured after 40 mins in presence of [gamma33P]ATP by scintillation counting method relative to control
[15] = molecular target: Mitogen-activated protein kinase kinase kinase 7 (Homo sapiens) (UniProt O43318); assay: Inhibition of human TAK1 (1 to 303 residues) at 1 uM using casein as substrate measured after 40 mins in presence of [gamma33P]ATP by scintillation counting method relative to control
Chain of Mitogen-activated protein kinase kinase kinase 7 (Homo sapiens) (O43318 whole entry, the tested form may be a part): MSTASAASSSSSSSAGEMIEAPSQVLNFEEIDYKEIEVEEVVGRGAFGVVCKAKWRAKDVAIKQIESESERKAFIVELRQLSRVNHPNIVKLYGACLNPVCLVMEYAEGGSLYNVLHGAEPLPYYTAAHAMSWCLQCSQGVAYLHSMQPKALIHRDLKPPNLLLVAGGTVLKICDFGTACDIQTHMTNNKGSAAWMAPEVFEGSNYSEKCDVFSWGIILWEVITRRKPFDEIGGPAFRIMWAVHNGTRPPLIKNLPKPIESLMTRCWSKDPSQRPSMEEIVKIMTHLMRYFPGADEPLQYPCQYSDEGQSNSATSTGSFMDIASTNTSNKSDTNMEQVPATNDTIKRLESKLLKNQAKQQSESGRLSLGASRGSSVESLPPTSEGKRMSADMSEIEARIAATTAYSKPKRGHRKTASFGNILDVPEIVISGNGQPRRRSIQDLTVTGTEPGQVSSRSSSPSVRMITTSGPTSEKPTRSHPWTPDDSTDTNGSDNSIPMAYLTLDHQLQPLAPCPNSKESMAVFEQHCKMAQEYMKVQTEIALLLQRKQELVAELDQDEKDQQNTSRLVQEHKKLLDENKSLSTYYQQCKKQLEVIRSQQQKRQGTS
Procedure, shortened: (§2)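 Percent inhibition of kinase activity at a single compound concentration, measured by the outsourced Eurofins KinaseProfiler panel. Values are the mean of two independent experiments.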

[16] = molecular target: TRAF2 and NCK-interacting protein kinase (Homo sapiens) (UniProt Q9UKE5); assay: Inhibition of human TNIK (1 to 367 residues) at 1 uM using RLGRDKYKTLRQIRQ as substrate measured after 40 mins in presence of [gamma33P]ATP by scintillation counting method relative to control; procedure, shortened: as §2
[17] = molecular target: BDNF/NT-3 growth factors receptor (Homo sapiens) (UniProt Q16620); assay: Inhibition of recombinant human TRKB (455 to end residues) at 1 uM using poly(Glu, Tyr) 4:1 as substrate measured after 40 mins in presence of [gamma33P]ATP by scintillation counting method relative to control
[18] = molecular target: NT-3 growth factor receptor (Homo sapiens) (UniProt Q16288); assay: Inhibition of recombinant human TrkC (510 to end residues) at 1 uM using GEEPLYWSFPAKKK as substrate measured after 40 mins in presence of [gamma33P]ATP by scintillation counting method relative to control
Chain of NT-3 growth factor receptor (Homo sapiens) (Q16288 32-839 limits assumed): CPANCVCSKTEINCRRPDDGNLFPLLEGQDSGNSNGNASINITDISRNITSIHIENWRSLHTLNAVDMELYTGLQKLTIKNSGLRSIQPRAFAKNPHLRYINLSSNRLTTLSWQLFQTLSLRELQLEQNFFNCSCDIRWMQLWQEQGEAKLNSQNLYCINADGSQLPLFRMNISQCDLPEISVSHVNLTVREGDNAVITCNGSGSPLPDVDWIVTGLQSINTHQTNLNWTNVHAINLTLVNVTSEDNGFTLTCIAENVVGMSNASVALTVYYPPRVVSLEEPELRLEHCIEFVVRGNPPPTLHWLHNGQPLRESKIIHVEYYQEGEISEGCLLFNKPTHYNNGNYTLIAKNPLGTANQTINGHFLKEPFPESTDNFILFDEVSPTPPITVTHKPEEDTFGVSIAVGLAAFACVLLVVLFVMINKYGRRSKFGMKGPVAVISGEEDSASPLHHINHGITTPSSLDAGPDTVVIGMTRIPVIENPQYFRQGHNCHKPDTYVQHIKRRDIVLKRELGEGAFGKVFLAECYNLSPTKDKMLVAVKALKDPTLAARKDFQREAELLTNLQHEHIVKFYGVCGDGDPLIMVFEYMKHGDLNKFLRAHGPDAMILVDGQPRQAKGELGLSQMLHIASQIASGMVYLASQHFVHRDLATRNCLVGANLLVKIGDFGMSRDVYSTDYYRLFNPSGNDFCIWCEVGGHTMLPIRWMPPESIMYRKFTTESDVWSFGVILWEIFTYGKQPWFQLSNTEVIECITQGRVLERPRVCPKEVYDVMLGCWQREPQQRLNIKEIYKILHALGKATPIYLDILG

[19] = molecular target: Tyrosine-protein kinase TXK (Homo sapiens) (UniProt P42681); assay: Inhibition of human Txk (256 to end residues) at 1 uM using GEEPLYWSFPAKKK as substrate measured after 40 mins in presence of [gamma33P]ATP by scintillation counting method relative to control; procedure, shortened: as §2
[20] = molecular target: Non-receptor tyrosine-protein kinase TYK2 (Homo sapiens) (UniProt P29597); assay: Inhibition of human TYK2 (875 to end residues) at 1 uM using GGMEDIYFEFMGGKKK as substrate measured after 40 mins in presence of [gamma33P]ATP by scintillation counting method relative to control; procedure, shortened: as §2
Chain of Non-receptor tyrosine-protein kinase TYK2 (Homo sapiens) (P29597 whole entry): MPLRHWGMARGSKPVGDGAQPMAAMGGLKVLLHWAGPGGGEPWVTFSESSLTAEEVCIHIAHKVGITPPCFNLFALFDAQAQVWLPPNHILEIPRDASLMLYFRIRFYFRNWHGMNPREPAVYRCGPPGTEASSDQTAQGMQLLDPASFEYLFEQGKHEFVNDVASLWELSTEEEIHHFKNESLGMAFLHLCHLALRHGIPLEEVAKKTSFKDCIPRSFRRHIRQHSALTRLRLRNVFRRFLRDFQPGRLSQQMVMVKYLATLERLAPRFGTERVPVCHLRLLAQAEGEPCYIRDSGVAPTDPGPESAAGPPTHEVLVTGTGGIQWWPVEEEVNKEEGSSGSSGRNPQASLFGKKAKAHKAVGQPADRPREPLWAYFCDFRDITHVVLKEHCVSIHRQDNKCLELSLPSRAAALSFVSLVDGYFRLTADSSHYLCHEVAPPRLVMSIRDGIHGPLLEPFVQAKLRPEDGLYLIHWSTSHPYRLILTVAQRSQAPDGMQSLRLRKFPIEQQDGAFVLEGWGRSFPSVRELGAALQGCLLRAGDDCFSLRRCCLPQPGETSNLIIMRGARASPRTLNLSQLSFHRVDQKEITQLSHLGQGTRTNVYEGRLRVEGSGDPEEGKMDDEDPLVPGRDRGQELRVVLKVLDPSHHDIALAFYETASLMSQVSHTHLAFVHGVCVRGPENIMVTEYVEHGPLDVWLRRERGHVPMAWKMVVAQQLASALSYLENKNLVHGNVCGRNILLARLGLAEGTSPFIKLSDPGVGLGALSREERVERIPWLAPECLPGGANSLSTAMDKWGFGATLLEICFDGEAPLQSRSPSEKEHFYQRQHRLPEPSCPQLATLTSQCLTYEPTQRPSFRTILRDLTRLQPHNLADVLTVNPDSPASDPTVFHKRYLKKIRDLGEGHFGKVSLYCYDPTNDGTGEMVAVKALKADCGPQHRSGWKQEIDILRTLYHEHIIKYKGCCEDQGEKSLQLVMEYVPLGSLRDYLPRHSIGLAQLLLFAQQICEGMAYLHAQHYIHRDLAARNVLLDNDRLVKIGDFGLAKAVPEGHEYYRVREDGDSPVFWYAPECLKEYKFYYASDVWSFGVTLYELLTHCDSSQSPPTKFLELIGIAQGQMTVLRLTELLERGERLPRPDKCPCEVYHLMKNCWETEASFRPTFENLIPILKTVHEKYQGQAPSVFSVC

[21] = molecular target: Wee1-like protein kinase (Homo sapiens) (UniProt P30291); assay: Inhibition of recombinant human Wee1 (214 to end residues) at 1 uM using LSNLYHQGKFLQTFCGSPLYRRR as substrate measured after 40 mins in presence of [gamma33P]ATP by scintillation counting method relative to control

`CN(C)C(=O)c1cc2cnc(Nc3ccc(NC(=O)CCCCCCCN=C=S)cc3)nc2n1C1CCCC1` showed an inhibition in vivo at 80 mg/kg [1] of 94.7%, an inhibition [2] of 96% and an inhibition [3] of -5%. It also gave an inhibition [4] of 58%, an inhibition [5] of 58% and an inhibition [6] of 26%. For the same compound, the inhibition [7] was 6%, the inhibition [8] was -8% and the inhibition [9] was -5%. The inhibition [10] was 1%, the inhibition [11] was -2% and the inhibition [12] was 0%. For the same compound, the inhibition [13] was -1%, the inhibition [14] was -7% and the inhibition [15] was 79%. The inhibition [16] was 69%, the inhibition [17] was 92% and the inhibition [18] was 80%. For the same compound, the inhibition [19] was 81%, the inhibition [20] was 4% and the inhibition [21] was 8%.
